Data: ChEMBL document CHEMBL1138564, “Microwave-induced synthesis and anti-microbial activities of 7,10,11,12-tetrahydrobenzo[c]acridin-8(9H)-one derivatives” (2009)
Values after ≈ are worked out from the molar mass of the structure shown. Active and inactive are the calls of the source. No cut-off for these calls is given here.

Columns and labels:
Assay type in all cases: functional
Escherichia coli [1] = assay: Antimicrobial activity against Escherichia coli NCIM 2065 at 1000 ug/disk after 24 hrs by disk diffusion method; settings: NCIM 2065, 24 h, read-out: DIZ
Method in brief: (§1)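 Disc diffusion on Mueller–Hinton agar. 100 µl of bacterial suspension at 10⁸ CFU/ml is spread on the plate. Discs carry test compounds at two loadings, dissolved in DMSO; DMSO alone serves as negative control. Ofloxacin disc is the positive reference. Plates are incubated at 37 °C for 24 h, and the inhibition zone diameter is measured.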

Bacillus subtilis [2] = assay: Antimicrobial activity against Bacillus subtilis NCIM 2063 at 1000 ug/disk after 24 hrs by disk diffusion method; settings: NCIM 2063, 24 h, read-out: DIZ; method in brief: as §1
Bacillus cereus [3] = assay: Antimicrobial activity against Bacillus cereus NCIM 2155 at 500 ug/disk after 24 hrs by disk diffusion method; method in brief: as §1
Bacillus cereus [4] = assay: Antimicrobial activity against Bacillus cereus NCIM 2155 at 1000 ug/disk after 24 hrs by disk diffusion method; method in brief: as §1
Aliivibrio fischeri [5] = assay: Antimicrobial activity against Vibrio fischeri NCIM 2154 at 500 ug/disk after 24 hrs by disk diffusion method; settings: NCIM 2154, 24 h, read-out: DIZ
Method in brief: (§2)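 Disc diffusion. 100 µl of bacterial suspension at 10⁸ CFU/ml was spread on Mueller–Hinton agar. Discs loaded with test compound dissolved in DMSO were placed on the lawn, with a DMSO-only disc as negative control. Plates were incubated at 37 °C for 24 h, and the inhibition zone diameter was measured.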

Aliivibrio fischeri [6] = assay: Antimicrobial activity against Vibrio fischeri NCIM 2154 at 1000 ug/disk after 24 hrs by disk diffusion method; settings: NCIM 2154, 24 h, read-out: DIZ; method in brief: as §2
[7] = test system: Rhodococcus corynebacterioides; assay: Antimicrobial activity against Corynebacterium rubrum NCIM 2252 at 500 ug/disk after 24 hrs by disk diffusion method; settings: Rhodococcoides corynebacterioides, NCIM 2252, 24 h; read-out: DIZ; method in brief: as §1
[8] = test system: Rhodococcus corynebacterioides; assay: Antimicrobial activity against Corynebacterium rubrum NCIM 2252 at 1000 ug/disk after 24 hrs by disk diffusion method; settings: Rhodococcoides corynebacterioides, NCIM 2252, 24 h; read-out: DIZ; method in brief: as §1
Staphylococcus = assay: Antimicrobial activity against Staphylococcus albus NCIM 2178 at 1000 ug/disk after 24 hrs by disk diffusion method; settings: for zone of inhibition at 1000 µg/disc: NCIM 2178, 24 h, read-out: DIZ; method in brief: as §2
Proteus vulgaris [9] = assay: Antimicrobial activity against Proteus vulgaris NCIM 2027 at 500 ug/disk after 24 hrs by disk diffusion method; settings: for zone of inhibition at 500 µg/disc: NCIM 2027, 24 h, read-out: DIZ; method in brief: as §1
Proteus vulgaris [10] = assay: Antimicrobial activity against Proteus vulgaris NCIM 2027 at 1000 ug/disk after 24 hrs by disk diffusion method; settings: for zone of inhibition at 1000 µg/disc: NCIM 2027, 24 h, read-out: DIZ; method in brief: as §1
Aspergillus flavus [11] = assay: Antimicrobial activity against Aspergillus flavus NCIM 902 at 1000 ug/disk after 72 hrs by disk diffusion method; settings: NCIM 902, 72 h, read-out: DIZ
Method in brief: (§3)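 Disc diffusion on Sabouraud's dextrose agar. 100 µl of fungal suspension at 10⁶ CFU/ml is spread on the plate. Discs carry test compounds at two loadings in DMSO; DMSO alone is the negative control. Clotrimazole disc is the positive reference. Plates are incubated at 27 °C for 72 h, and the zone of inhibition diameter is measured.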

Rhodotorula mucilaginosa [12] = assay: Antimicrobial activity against Rhodotorula rubra NCIM 3174 at 500 ug/disk after 72 hrs by disk diffusion method; settings: NCIM 3174, 72 h, read-out: DIZ
Method in brief: (§4)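 Fungal disc diffusion. 100 µl of suspension at 10⁶ CFU/ml was spread on Sabouraud's dextrose agar. Discs carrying test compound in DMSO were applied, with a DMSO-only disc as negative control. Plates were incubated at 27 °C for 72 h, and the zone of inhibition diameter was measured.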

Rhodotorula mucilaginosa [13] = assay: Antimicrobial activity against Rhodotorula rubra NCIM 3174 at 1000 ug/disk after 72 hrs by disk diffusion method; settings: NCIM 3174, 72 h, read-out: DIZ; method in brief: as §4
Aspergillus fumigatus [14] = assay: Antimicrobial activity against Aspergillus fumigatus NCIM 902 at 500 ug/disk after 72 hrs by disk diffusion method; method in brief: as §3
Aspergillus fumigatus [15] = assay: Antimicrobial activity against Aspergillus fumigatus NCIM 902 at 1000 ug/disk after 72 hrs by disk diffusion method; settings: for zone of inhibition at 1000 µg/disc: NCIM 902, 72 h, read-out: DIZ; method in brief: as §3
Aspergillus parasiticus [16] = assay: Antimicrobial activity against Aspergillus parasiticus NCIM 904 at 1000 ug/disk after 72 hrs by disk diffusion method; settings: NCIM 904, 72 h, read-out: DIZ; method in brief: as §3
Penicillium chrysogenum [17] = assay: Antimicrobial activity against Penicillium chrysogenum NCIM 707 at 500 ug/disk after 72 hrs by disk diffusion method; method in brief: as §3
Penicillium chrysogenum [18] = assay: Antimicrobial activity against Penicillium chrysogenum NCIM 707 at 1000 ug/disk after 72 hrs by disk diffusion method; method in brief: as §3
Lipomyces lipofer [19] = assay: Antimicrobial activity against Lipomyces lipofer NCIM 3252 at 500 ug/disk after 72 hrs by disk diffusion method; settings: for zone of inhibition at 500 µg/disc: NCIM 3252, 72 h, read-out: DIZ; method in brief: as §3
Lipomyces lipofer [20] = assay: Antimicrobial activity against Lipomyces lipofer NCIM 3252 at 1000 ug/disk after 72 hrs by disk diffusion method; settings: for zone of inhibition at 1000 µg/disc: NCIM 3252, 72 h, read-out: DIZ; method in brief: as §3
Klebsiella aerogenes = assay: Antimicrobial activity against Klebsiella aerogenes NCIM 2239 at 1000 ug/disk after 24 hrs by disk diffusion method; settings: NCIM 2239, 24 h, read-out: DIZ; method in brief: as §1
Pseudomonas aeruginosa = assay: Antimicrobial activity against Pseudomonas aeruginosa NCIM 2200 at 1000 ug/disk after 24 hrs by disk diffusion method; method in brief: as §1
Aspergillus flavus [21] = assay: Antimicrobial activity against Aspergillus flavus NCIM 902 after 72 hrs by serial dilution method; settings: NCIM 535, 72 h, in the assay text read “NCIM 535” for “NCIM 902”
Method in brief: (§5)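 MIC by broth dilution in Sabouraud's dextrose broth, only for fungi sensitive in disc diffusion. Two-fold serial dilutions of compounds are made in 1 ml broth per tube, range 3.9 to 1000. Inoculated tubes are incubated at 27 °C for 72 h.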

Rhodotorula mucilaginosa [22] = assay: Antimicrobial activity against Rhodotorula rubra NCIM 3174 after 72 hrs by serial dilution method; settings: NCIM 3174, 72 h
Method in brief: (§6)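 MIC by broth dilution in Sabouraud's dextrose broth, run only on fungi found sensitive in the disc assay. Twofold serial dilutions were made in 1 ml broth per tube, covering 3.9 to 1000. Inoculated tubes were incubated at 27 °C for 72 h.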

Aspergillus parasiticus [23] = assay: Antimicrobial activity against Aspergillus parasiticus NCIM 904 after 72 hrs by serial dilution method; settings: NCIM 904, 72 h; method in brief: as §5
Trichoderma viride [24] = assay: Antimicrobial activity against Trichoderma viride NCIM 1195 after 72 hrs by serial dilution method; settings: NCIM 1195, 72 h; method in brief: as §6
Trichoderma viride [25] = assay: Antimicrobial activity against Trichoderma viride NCIM 1195 at 500 ug/disk after 72 hrs by disk diffusion method; settings: NCIM 1195, 72 h, read-out: DIZ; method in brief: as §4
Trichoderma viride [26] = assay: Antimicrobial activity against Trichoderma viride NCIM 1195 at 1000 ug/disk after 72 hrs by disk diffusion method; settings: NCIM 1195, 72 h, read-out: DIZ; method in brief: as §4
Escherichia coli [27] = assay: Antimicrobial activity against Escherichia coli NCIM 2065 after 24 hrs by serial dilution method; settings: NCIM 2065, 24 h
Method in brief: (§7)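 Broth dilution MIC in nutrient broth, run only for organisms found sensitive in disc diffusion. Compounds are two-fold serially diluted in 1 ml sterile broth per tube, spanning 3.9 to 1000. Inoculated tubes are incubated at 37 °C for 24 h.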

Bacillus subtilis [28] = assay: Antimicrobial activity against Bacillus subtilis NCIM 2063 after 24 hrs by serial dilution method; settings: NCIM 2063, 24 h; method in brief: as §7
Aliivibrio fischeri [29] = assay: Antimicrobial activity against Vibrio fischeri NCIM 2154 after 24 hrs by serial dilution method; settings: NCIM 2154, 24 h

Row | Compound | zone of inhibition at 1000 µg/disc (Escherichia coli [1]) | zone of inhibition at 1000 µg/disc (Bacillus subtilis [2]) | zone of inhibition at 500 µg/disc (Aliivibrio fischeri [5]) | zone of inhibition at 1000 µg/disc (Aliivibrio fischeri [6]) | zone of inhibition at 500 µg/disc [7] | zone of inhibition at 1000 µg/disc [8] | zone of inhibition at 1000 µg/disc (Aspergillus flavus [11]) | zone of inhibition at 500 µg/disc (Rhodotorula mucilaginosa [12]) | zone of inhibition at 1000 µg/disc (Rhodotorula mucilaginosa [13]) | zone of inhibition at 1000 µg/disc (Aspergillus parasiticus [16]) | zone of inhibition at 1000 µg/disc (Klebsiella aerogenes) | MIC (Aspergillus flavus [21]) | MIC (Rhodotorula mucilaginosa [22]) | MIC (Aspergillus parasiticus [23]) | MIC (Trichoderma viride [24]) | zone of inhibition at 500 µg/disc (Trichoderma viride [25]) | zone of inhibition at 1000 µg/disc (Trichoderma viride [26]) | MIC (Escherichia coli [27]) | MIC (Bacillus subtilis [28]) | MIC (Aliivibrio fischeri [29]) | further results
1 | O=C1CCCC2=C1C(c1ccc(O)cc1)c1ccc3ccccc3c1N2 (stereo unspecified) | 9 mm | 11 mm | 7 mm | 9 mm | 7 mm | 9 mm | 8 mm | 12 mm | 14 mm | 13 mm | 10 mm | 125 µg/mL (≈ 366 µM) | 7.8 µg/mL (≈ 22.8 µM) | 15.6 µg/mL (≈ 45.7 µM) | 31.2 µg/mL (≈ 91.4 µM) | 10 mm | 11 mm | 125 µg/mL (≈ 366 µM) | 31.2 µg/mL (≈ 91.4 µM) | 125 µg/mL (≈ 366 µM) | diameter of the inhibition zone (DIZ) (Bacillus cereus [3]): inactive; diameter of the inhibition zone (DIZ) (Bacillus cereus [4]): inactive; zone of inhibition at 1000 µg/disc (Staphylococcus): 10 mm; zone of inhibition at 500 µg/disc (Proteus vulgaris [9]): 7 mm; zone of inhibition at 1000 µg/disc (Proteus vulgaris [10]): 9 mm; diameter of the inhibition zone (DIZ) (Aspergillus fumigatus [14]): inactive; diameter of the inhibition zone (DIZ) (Aspergillus fumigatus [15]): inactive; zone of inhibition at 500 µg/disc (Penicillium chrysogenum [17]; NCIM 707, 72 h, read-out: DIZ): 9 mm; zone of inhibition at 1000 µg/disc (Penicillium chrysogenum [18]; NCIM 707, 72 h, read-out: DIZ): 10 mm; zone of inhibition at 500 µg/disc (Lipomyces lipofer [19]): 10 mm; zone of inhibition at 1000 µg/disc (Lipomyces lipofer [20]): 11 mm; zone of inhibition at 1000 µg/disc (Pseudomonas aeruginosa; NCIM 2200, 24 h, read-out: DIZ): 9 mm
2 | O=C1CCCC2=C1C(c1cccc(Cl)c1)c1ccc3ccccc3c1N2 (stereo unspecified) | 9 mm | 11 mm | 9 mm | 10 mm | 7 mm | 9 mm | 11 mm | 8 mm | 10 mm | 13 mm | 9 mm | 62.5 µg/mL (≈ 174 µM) | 62.5 µg/mL (≈ 174 µM) | 15.6 µg/mL (≈ 43.4 µM) | 125 µg/mL (≈ 347 µM) | 8 mm | 10 mm | 62.5 µg/mL (≈ 174 µM) | 31.2 µg/mL (≈ 86.7 µM) | 62.5 µg/mL (≈ 174 µM) | diameter of the inhibition zone (DIZ) (Bacillus cereus [3]): inactive; diameter of the inhibition zone (DIZ) (Bacillus cereus [4]): inactive; diameter of the inhibition zone (DIZ) (Staphylococcus): inactive; diameter of the inhibition zone (DIZ) (Proteus vulgaris [9]): inactive; diameter of the inhibition zone (DIZ) (Proteus vulgaris [10]): inactive; zone of inhibition at 500 µg/disc (Aspergillus fumigatus [14]; NCIM 902, 72 h, read-out: DIZ): 8 mm; zone of inhibition at 1000 µg/disc (Aspergillus fumigatus [15]): 12 mm; diameter of the inhibition zone (DIZ) (Penicillium chrysogenum [17]): inactive; diameter of the inhibition zone (DIZ) (Penicillium chrysogenum [18]): inactive; diameter of the inhibition zone (DIZ) (Lipomyces lipofer [19]): inactive; diameter of the inhibition zone (DIZ) (Lipomyces lipofer [20]): inactive; diameter of the inhibition zone (DIZ) (Pseudomonas aeruginosa): inactive
3 | O=C1CCCC2=C1C(c1cccc([N+](=O)[O-])c1)c1ccc3ccccc3c1N2 (stereo unspecified) | 12 mm | 12 mm | 7 mm | 9 mm | 7 mm | 8 mm | 12 mm | 10 mm | 14 mm | 13 mm | 9 mm | 31.2 µg/mL (≈ 84.2 µM) | 3.9 µg/mL (≈ 10.5 µM) | 15.6 µg/mL (≈ 42.1 µM) | 62.5 µg/mL (≈ 169 µM) | 9 mm | 10 mm | 31.2 µg/mL (≈ 84.2 µM) | 31.2 µg/mL (≈ 84.2 µM) | 125 µg/mL (≈ 337 µM) | zone of inhibition at 500 µg/disc (Bacillus cereus [3]; NCIM 2155, 24 h, read-out: DIZ): 7 mm; zone of inhibition at 1000 µg/disc (Bacillus cereus [4]; NCIM 2155, 24 h, read-out: DIZ): 10 mm; zone of inhibition at 1000 µg/disc (Staphylococcus): 11 mm; zone of inhibition at 500 µg/disc (Proteus vulgaris [9]): 7 mm; zone of inhibition at 1000 µg/disc (Proteus vulgaris [10]): 9 mm; diameter of the inhibition zone (DIZ) (Aspergillus fumigatus [14]): inactive; zone of inhibition at 1000 µg/disc (Aspergillus fumigatus [15]): 9 mm; diameter of the inhibition zone (DIZ) (Penicillium chrysogenum [17]): inactive; diameter of the inhibition zone (DIZ) (Penicillium chrysogenum [18]): inactive; zone of inhibition at 500 µg/disc (Lipomyces lipofer [19]): 8 mm; zone of inhibition at 1000 µg/disc (Lipomyces lipofer [20]): 10 mm; diameter of the inhibition zone (DIZ) (Pseudomonas aeruginosa): inactive
